The results in this text go back to ChEMBL document CHEMBL1125458, “3-O-alkylascorbic acids as free radical quenchers. 3. Protective effect on coronary occlusion-reperfusion induced arrhythmias in anesthetized rats” (1992).

The test system of assay [1] is Rattus norvegicus. Kind of assay: Change in arterial blood pressure was measured at 0.1 mg/kg dose(iv) in anesthetized rats. The class given is functional, Artery. The method, boiled down: (§1)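 Male Wistar rats, pentobarbital 60 mg/kg ip, supine. Compound suspended in saline with 1% olive oil and 1% Tween 80, injected via femoral vein. Femoral arterial pressure monitored 10 min after injection; change in mmHg, mean ± SE, n = 3–4.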

Assay [2] concerns Rattus norvegicus. The experiment in a line: Antiarrhythmic activity against anesthetized rats after peroral administration. The class given is functional, Heart. The method, boiled down:
(§2)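 Male Wistar rats (350–450 g) dosed orally 1 h before occlusion, then anesthetized with pentobarbital (60 mg/kg ip) and ventilated. LAD ligated 5 min, reperfused 10 min; VT plus VF durations summed within 600 s. Mean ± SE, n = 5–10; line 2 value is the minimum effective dose.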

Assay [3] relates to Rattus norvegicus. Kind of assay: inhibitory activity was tested against anesthetized rats at 100 mg/kg. The class given is functional.
The species named for assay [4] is Rattus norvegicus. Kind of assay: Minimum effective dose of the compound. Format: functional. The settings on record: read-out: MED.
For assay [5], the species on record is Cavia porcellus. Kind of assay: Inhibitory activity on atrial contractility in isolated Guinea pig right atrea at 0.1 mg/mL concentration. The class given is functional, Cardiac atrium. The method, boiled down: (§3)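 Right atria from male Hartley guinea pigs (450–550 g), loaded at 0.5 g, in Tyrode's solution at 37 °C gassed with 95% O2/5% CO2. Equilibrated at least 30 min until rate stable within 5 beats/min; spontaneous rate and contractile force recorded on polygraph after compound addition.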

For assay [6], the system named is Rattus norvegicus. The experiment in a line: Effect (10 mg/kg, po) on coronary reperfusion-induced arrhythmias was assessed in anesthetized rats.(Intervals of ventricular tachycardia (VT)+ventricular fibrillation (VF) within 600 s. Format: functional, Cardiac ventricle. The method, boiled down: as §2
Assay [7] deals with Rattus norvegicus. Kind of assay: Change in heart rate was measured at 0.1 mg/kg dose(iv) in anesthetized rats. The class given is functional. The method, boiled down: (§4)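 Anesthetized male Wistar rats (pentobarbital 60 mg/kg ip); compound in saline/1% olive oil/1% Tween 80 given by femoral vein. Lead II ECG recorded and heart rate read by beat-to-beat tachograph for 10 min after dosing; change in beats/min, mean ± SE, n = 3–4.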

Assay [8] relates to Rattus norvegicus. Kind of assay: Change in arterial blood pressure was measured at 0.3 mg/kg dose(iv) in anesthetized rats. The class given is functional, Artery. The method, boiled down: as §1
The subject of assay [9] is Rattus norvegicus. Kind of assay: Change in heart rate was measured at 0.3 mg/kg dose(iv) in anesthetized rats. Format: functional. The method, boiled down: as §4
The species named for assay [10] is Rattus norvegicus. The experiment in a line: Inhibitory effect on production of active oxygen species by rat peritoneal exudate macrophages. Format: functional. Details: concentration or dose not given beside the values. The method, boiled down:
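Peritoneal exudate macrophages harvested 3 days after ip liquid paraffin (male Wistar rats), >90% viable. Assay: 125 mM sodium phosphate pH 6.5, 0.08 mM EDTA, 1.2 U LDH, 0.32 mM NADH, (2–3) × 10^6 cells, compound in DMF, 1 × 10^-4 M. Started with NADH.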

The species entered for assay [11] is Cavia porcellus. Kind of assay: Inhibitory activity on atrial rate in isolated Guinea pig right atrea at 0.3 mg/mL concentration. The class given is functional, Cardiac atrium. The method, boiled down:
as §3

The species named for assay [12] is Cavia porcellus. Kind of assay: Inhibitory activity on atrial contractility in isolated Guinea pig right atrea at 0.03 mg/mL concentration. The class given is functional, Cardiac atrium. The method, boiled down: as §3
Assay [13] relates to Rattus norvegicus. Kind of assay: inhibitory activity was tested against anesthetized rats at 10 mg/kg. Format: functional.
For assay [14], the system named is Rattus norvegicus. Kind of assay: Effect (0.1 mg/kg, iv) on coronary reperfusion-induced arrhythmias was assessed in anesthetized rats.(Intervals of ventricular tachycardia (VT)+ventricular fibrillation (VF) within 600 s. The class given is functional, Cardiac ventricle.
For assay [15], the species on record is Cavia porcellus. Kind of assay: Inhibitory activity on atrial contractility in isolated Guinea pig right atrea at 0.3 mg/mL concentration. The class given is functional, Cardiac atrium. The method, boiled down: as §3
Assay [16] is filed under the species Cavia porcellus. The experiment in a line: Inhibitory activity on atrial rate in isolated Guinea pig right atrea at 0.1 mg/mL concentration. The class given is functional, Cardiac atrium. In short, it runs like this:
as §3

The subject of assay [17] is Rattus norvegicus. Kind of assay: Antiarrhythmic activity against anesthetized rats after intravenous administration. Format: functional, Heart.
In assay [18] the test system is Rattus norvegicus. The experiment in a line: Effect (100 mg/kg, po) on coronary reperfusion-induced arrhythmias was assessed in anesthetized rats.(Intervals of ventricular tachycardia (VT)+ventricular fibrillation (VF) within 600 s. The class given is functional, Cardiac ventricle. The method, boiled down: as §2
The species entered for assay [19] is Cavia porcellus. The experiment in a line: Inhibitory activity on atrial rate in isolated Guinea pig right atrea at 0.03 mg/mL concentration. The class given is functional, Cardiac atrium. In short, it runs like this:
as §3

Assay [20] is filed under the species Rattus norvegicus. Kind of assay: Inhibition of lipid peroxidation in rat liver microsomes. Format: functional. Details: concentration or dose not given beside the values. The settings on record: dose or concentration not given here. The method, boiled down: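 Wistar rat liver microsomes (2.0 mg protein) in 83.5 mM KCl, 37.2 mM Tris-HCl pH 7.4 with 1 mM ADP, 10 µM FeCl3, 0.02 mM NADPH; compound added in DMF, tested at 10^-5 M. 37 °C, 20 min. Malondialdehyde measured by thiobarbituric acid method, A532; % inhibition, mean ± SD, n = 3–6.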

Assay [21] deals with Rattus norvegicus. The experiment in a line: Effect (1 mg/kg, iv) on coronary reperfusion-induced arrhythmias was assessed in anesthetized rats.(Intervals of ventricular tachycardia (VT)+ventricular fibrillation (VF) within 600 s. Format: functional, Cardiac ventricle.
Assay [22] relates to Rattus norvegicus. Kind of assay: Effect (30 mg/kg, iv) on coronary reperfusion-induced arrhythmias was assessed in anesthetized rats.(Intervals of ventricular tachycardia (VT)+ventricular fibrillation (VF) within 600 s. The class given is functional, Cardiac ventricle.
Assay [23] concerns Rattus norvegicus. Kind of assay: Effect (10 mg/kg, iv) on coronary reperfusion-induced arrhythmias was assessed in anesthetized rats.(Intervals of ventricular tachycardia (VT)+ventricular fibrillation (VF) within 600 s. The class given is functional, Cardiac ventricle.
For assay [24], the system named is Rattus norvegicus. The experiment in a line: Effect (30 mg/kg, po) on coronary reperfusion-induced arrhythmias was assessed in anesthetized rats.(Intervals of ventricular tachycardia (VT)+ventricular fibrillation (VF) within 600 s. Format: functional, Cardiac ventricle. In short, it runs like this:
as §2

With `CCCCCCCCCCCCCCCCCCOC1=C(O)[C@@H](C(O)CO)OC1=O` (stereo not given in full), the Delta blood pressure in [1] is on record as -10 mmHg; in assay [8], -35.3 mmHg. Moreover, the Efficacy in assay [2] was 10 mg/kg; in assay [17] it was over 0.1 mg/kg. Besides, testing at 100 mg/kg in assay [3] gave an inhibition in vivo of 92%. Besides, in assay [4], the minimal effective dose was 100 mg/kg. For the same compound, the Inhibition – broadly, the change of the read-out against control, counted positive when it falls – in assay [5] is -16.7%; in assay [10] it was 87%; in assay [11] it was -13.6%; in assay [12] it was -10.7%; in assay [15] it was -39.9%; in assay [16], -6%. Moreover, the Inhibition in assay [19] was -1.8%. Also, the results for the Arrhythmias times in assay [6], in [14] and in assay [18] were 413.2, 238 and 39.4, respectively. The Delta heart rate in assay [7] is -10 beats min-1; in [9] it was -55 beats min-1. Also, in assay [13], the inhibition in vivo (commonly how much of the control response was suppressed) at 10 mg/kg turned out to be 20%. The inhibition – broadly, the change of the read-out against control, counted positive when it falls – in assay [20] came to 88%.
With `CCCCCCCCCCC(=O)COC1=C(O)C(=O)OC1C(O)CO` (stereo not given), the Arrhythmias times in assay [21] amounted to 205. In addition, the Inhibition in [10] stood at 11.1%. In assay [20], the inhibition was found to be 88%.
For the compound `CCCCCCCCCCCCCCCCCCOC(=O)COC1=C(O)C(=O)OC1C(O)CO` (stereo not given), the Arrhythmias times in [22] came out at 413. Further, the inhibition in assay [20] was determined as 30%.
Turning to `CCCCCCCCCCCCCCCCC(=O)COC1=C(O)C(=O)OC1C(O)CO` (stereo not given), in assay [23], the Arrhythmias times was found to be 521. In [20], this compound registered an inhibition of 43%.
In turn, `CCCCCCCCCCCCCCC(=O)COC1=C(O)C(=O)OC1C(O)CO` (stereo not given) registered an Arrhythmias times in assay [22] of 445. Moreover, the Inhibition in assay [10] is recorded as 36.8%. The compound also came in with an inhibition in [20] of 65%.
Regarding `CCCCCCCCCCOC1=C(O)C(=O)OC1C(O)CO` (stereo not given), the values for the Arrhythmias times in [21] and in [24] were 291 and 283.6, respectively. Moreover, the Inhibition in assay [10] is 15.9%. Further, in [20], the inhibition was found to be 93%.
In the case of `CCCCCCCCCCCCCCOC1=C(O)C(=O)OC1C(O)CO` (stereo not given), the Inhibition in assay [10] came to 40.7%. Besides, the Arrhythmias times in assay [23] is given as 352. The inhibition in [20] was 78%.
In the case of `CCCCCCCCC(=O)COC1=C(O)C(=O)OC1C(O)CO` (stereo not given), the Inhibition in assay [10] was 4.9%. The compound also displayed an Arrhythmias times in assay [23] of 433. In [20], this compound returned an inhibition of 64%.
